Screening results deposited in PubChem by several laboratories.
Sampled rows, rich in hits. Any-hit rate of the full collection: about 2.2%.
PPC-1+TRAIL kill: PPC-1 cancer cell killing with TRAIL present; hit rate 0.41% among 220,000; PPC-1 cells + TRAIL, ATPLite viability luminescence; AID 1443; cell killing (% activity), % at 4 µM or 5 µM;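 active means cell killing above 50% in the first pass at 4 µM, then a duplicate retest at 5 µM averaging 50% or more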
Wee1 degr inh: inhibitors of human Wee1 degradation. P30291. HeLa Luc-Wee1K328M stability, luciferase luminescence; 100% = proteasome inhibitor MG132 effect. reporter increase, % at 5 µM. hit rate 1.2% among 220,000. AID 1321;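 active means activation above the mean of all tested compounds plus 3 SD, set per screening run, cut at about 8.8% in these data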;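 further: cells exposed to compound for 20 h before luminescence read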
Target sequence (P30291 whole entry K328M): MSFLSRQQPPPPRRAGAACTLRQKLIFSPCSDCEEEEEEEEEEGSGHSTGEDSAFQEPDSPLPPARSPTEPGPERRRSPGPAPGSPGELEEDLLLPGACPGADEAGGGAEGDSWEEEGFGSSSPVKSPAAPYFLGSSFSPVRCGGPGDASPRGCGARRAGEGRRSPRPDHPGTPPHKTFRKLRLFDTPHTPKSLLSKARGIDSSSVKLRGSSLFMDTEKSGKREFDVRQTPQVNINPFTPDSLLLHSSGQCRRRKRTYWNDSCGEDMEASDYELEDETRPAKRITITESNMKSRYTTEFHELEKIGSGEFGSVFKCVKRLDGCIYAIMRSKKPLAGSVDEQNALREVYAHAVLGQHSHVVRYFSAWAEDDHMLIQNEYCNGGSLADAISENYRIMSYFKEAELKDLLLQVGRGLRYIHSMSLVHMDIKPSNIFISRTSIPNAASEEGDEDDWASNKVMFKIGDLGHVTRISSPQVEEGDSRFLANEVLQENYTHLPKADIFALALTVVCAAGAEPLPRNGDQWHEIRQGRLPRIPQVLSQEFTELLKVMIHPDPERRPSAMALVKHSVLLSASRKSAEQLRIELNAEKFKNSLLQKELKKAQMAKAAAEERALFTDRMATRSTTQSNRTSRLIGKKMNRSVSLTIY
TRAIL sens C8: sensitizes caspase-8 expressing cells to TRAIL. NB7+C8 cells + TRAIL, ATPlite viability luminescence. inhibition (viability loss, TRAIL sensitization), % at 10 µM. hit rate 1% among 360,000;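 active means compounds causing at least 50% loss of cell viability in the single-dose screen, relative to plate controls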
FLuc inhib CS: Photinus pyralis luciferase inhibition counter-screen. P08659. ATPLite firefly luciferase biochemical luminescence, 10 min. inhibition, % at 10 µM. hit rate 1.5% among 200,000;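 active means inhibition above about 50% when tested at 10 µM, limit read from the data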
PKD1 kinase inh: PKD1 (human) kinase inhibition. inhibition, % (concentration not given with the values). hit rate 0.056% among 200,000. PKD1 kinase fluorescence polarization assay. AID 797; in the data active means inhibition above about 50%
FLuc stim CS: affects firefly luciferase, flagging false hits in luciferase stimulation screens; P08659; ATPlite luciferase biochemical, luminescence, 10 min; 0 = ATP-free wells, 1 = DMSO control; activation factor at 10 µM; 200,000 tested, under 10 active; AID 1027;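 active means luciferase activation factor, scaled between plate controls, of at least 2 with compound at 10 µM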
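Material: luciferase plus luciferin reagent, cell-free. Medium: PBS buffer for ATP. Also added: ATP substrate, dispensed from a 10.24 µM working solution in PBS. Doses: test compounds dosed from 2 mM stocks in 100% DMSO. Incubation: 10 min post-reagent at room temperature. Technique: light output (luminescence). Read-out basis: luminescence gain marking luciferase activators.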
PPC-1 tox: PPC-1 cell cytotoxicity. PPC-1 viability, ATPlite luminescence, overnight. shares compounds with PPC-1+TRAIL kill. AID 1447. hit rate 50% among 1,200. cytotoxicity, % at 5 µM;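 active means reconfirmed compounds whose average cytotoxicity reaches 50% or more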
Of the large screens only hits and unclear results are named; the others gave an inactive call (follow-up assays come after a bar, where shown).

Cc1ccc(Sc2ncnc3onc(C)c23)c(C)c1	Wee1 degr inh 9.1 | PPC-1 tox inactive
Cc1ccc(C(=O)CSc2ncnc3ccccc23)o1	none
CCCNC(=O)C(Sc1ccccc1)c1ccccc1 (stereo not given)	none
Cc1ccc(NC(=O)c2ccc(OC(=O)c3ccco3)cc2)cc1	none | PPC-1 tox inactive
C/C(=N\S(=O)(=O)c1ccc(C)cc1)N(C)C	none (no result: FLuc inhib CS, PKD1 kinase inh, FLuc stim CS)
O=C(N/N=C/c1cc(Br)cs1)c1ccc2c(c1)OCCO2	PPC-1+TRAIL kill 57.5, TRAIL sens C8 69.4 (no result: FLuc inhib CS, PKD1 kinase inh, FLuc stim CS) | PPC-1 tox 60.2
COCn1c(-c2ccc(OC)cc2)nc2ccccc21	Wee1 degr inh 9.2, FLuc inhib CS 76 | PPC-1 tox inactive
Cc1ccc(-n2nnc(-c3nccn3C)n2)cc1	PPC-1+TRAIL kill 55, TRAIL sens C8 71, FLuc inhib CS 88 | PPC-1 tox 53
O=C(/C=C\Nc1ccc2c(c1)OCO2)c1cccs1	PPC-1+TRAIL kill 82, TRAIL sens C8 78, FLuc inhib CS 96 | PPC-1 tox 82
CCN(CC)C(=O)C(Sc1ccccc1)c1ccccc1 (stereo not given)	none | PPC-1 tox inactive
Cc1ccccc1NC(=O)N1c2ccccc2CC1C (stereo not given)	none
CCOc1ccc(-c2cc(C(=O)N3CCN(c4ccccn4)CC3)c3ccccc3n2)cc1	PPC-1+TRAIL kill 81, TRAIL sens C8 89, FLuc inhib CS 90 | PPC-1 tox 82
O=C(CN1CCC(c2nc3ccccc3[nH]2)CC1)Nc1ccc2c(c1)OCO2	none
Cc1nc2cc(NC(=O)Nc3ccccc3Cl)ccc2n1C	PPC-1+TRAIL kill 71, TRAIL sens C8 73, FLuc inhib CS 91 | PPC-1 tox 72
CCOC(=O)[C@]12CCC=C1N(Cc1ccco1)C(=O)[C@H](CC(=O)NCc1ccc(C)o1)C2	none (no result: PPC-1+TRAIL kill, Wee1 degr inh, FLuc inhib CS, PKD1 kinase inh, FLuc stim CS)
CCOc1ccccc1N(C)C(=O)c1sc2ncn(CC(=O)N3CCCCC3C)c(=O)c2c1C (stereo not given)	none (no result: PPC-1+TRAIL kill, Wee1 degr inh, FLuc inhib CS, PKD1 kinase inh, FLuc stim CS)
CCS(=O)(=O)n1nc(-c2ccccc2)cc1N	none
COC(=O)c1nc2n(n1)C(c1ccc(OC)c(OC)c1OC)C1=C(CCCC1=O)N2 (stereo not given)	none | PPC-1 tox inactive
Cc1ccccc1NC(=O)CN1C(=O)S/C(=C/c2cccnc2)C1=O	none (no result: PPC-1+TRAIL kill, Wee1 degr inh, FLuc inhib CS, PKD1 kinase inh, FLuc stim CS)
Cc1c(NC(=O)CSCc2c(F)cccc2Cl)c(=O)n(-c2ccccc2)n1C	none (no result: TRAIL sens C8)
COC(=O)c1ccccc1NC(=O)Cn1c(=O)oc2ccc(Cl)cc21	none | PPC-1 tox inactive
CCCCNC(=O)[C@@H]1CC=C[C@@H]2CCN(C3CC3)C(=O)[C@@H]21	none (no result: PPC-1+TRAIL kill, Wee1 degr inh, FLuc inhib CS, PKD1 kinase inh, FLuc stim CS)
NC(=O)c1ccccc1NC(=O)/C=C/c1ccc(Cl)cc1	PPC-1+TRAIL kill 56, TRAIL sens C8 68, FLuc inhib CS 80 | PPC-1 tox 57
O=C(Nc1ccccn1)c1cc2ccccc2o1	PPC-1+TRAIL kill 81, TRAIL sens C8 83, FLuc inhib CS 95 | PPC-1 tox 80
COc1cccc(-c2c(-c3cc(OC)cc(OC)c3)n(C)c3ccc(-c4cccc5[nH]ccc45)cc23)c1	none (no result: PPC-1+TRAIL kill, Wee1 degr inh, FLuc inhib CS, PKD1 kinase inh, FLuc stim CS)
O=C(CCNc1ccc(F)cc1)c1ccco1	none | PPC-1 tox inactive
Cc1ccc(-c2nc(CNC(=O)c3cc(C)on3)cs2)cc1	none (no result: PPC-1+TRAIL kill, Wee1 degr inh, FLuc inhib CS, PKD1 kinase inh, FLuc stim CS)
COc1ccc(-c2cc(C(=O)O)c3ccccc3n2)c(OC)c1	none
CCCc1cc(=O)[nH]c(SCC(=O)N2CCN(c3ccc(F)cc3)CC2)n1	none | PPC-1 tox inactive
O=C1CC2CCCC(C1)S2=O (stereo not given)	none (no result: PPC-1+TRAIL kill, Wee1 degr inh, FLuc inhib CS, PKD1 kinase inh, FLuc stim CS)
COc1ccc(N/C=C\C(=O)c2ccc3c(c2)OCO3)cc1	PPC-1+TRAIL kill 68, TRAIL sens C8 69, FLuc inhib CS 89 | PPC-1 tox 59
CC(OC(=O)CNC(=O)c1ccc(F)cc1)C(=O)Nc1ccc(S(=O)(=O)N2CCOCC2)cc1 (stereo not given)	none (no result: PPC-1+TRAIL kill, Wee1 degr inh, FLuc inhib CS, PKD1 kinase inh, FLuc stim CS)
Cc1ccc(C(=O)Nc2cnc3ccccc3c2)cc1	PPC-1+TRAIL kill 70, TRAIL sens C8 78, FLuc inhib CS 89 | PPC-1 tox 67
CC1CCC(NC(=O)C2CC(=O)N(c3ccc(Cl)cc3)C2)CC1 (stereo not given)	none (no result: PPC-1+TRAIL kill, Wee1 degr inh, FLuc inhib CS, PKD1 kinase inh, FLuc stim CS)
O=C(/C=C\Nc1ccc2c(c1)OCO2)c1ccccn1	PPC-1+TRAIL kill 92, TRAIL sens C8 87, FLuc inhib CS 95 | PPC-1 tox 92
O=C1c2ccccc2NC(c2ccco2)N1/N=C/c1ccco1 (stereo not given)	none
O=C(/C=C\Nc1ccc2c(c1)OCO2)c1ccc2c(c1)OCO2	PPC-1+TRAIL kill 85, TRAIL sens C8 83, FLuc inhib CS 89 | PPC-1 tox 84
